# Fewer inactive variants are shown than the library holds.
# B1: tRNA (parent)
# chain: GUUCCGUUGGCGUAAUGGUAACGCGUCUCCCUCCUAAGGAGAAGACUGCGGGUUCGAGUCCCGUACGGAACG
# Variants of: B1
# Assay: yeast fitness relative to wild type (ratio to wild type); higher = fitter; tRNA-Arg(CCU), competitive growth, 37 C, YPD
# In short: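 Changes in genotype frequencies gave Darwinian fitness relative to wild type. Frequencies were read by 100-nucleotide paired-end sequencing of gene amplicons before and after pooled Saccharomyces cerevisiae strains, carrying tRNA-Arg(CCU) gene variants at the native locus, were competed in YPD at 37°C for 24 hours in six replicates. A genotype was kept only with ≥ 100 starting reads, and estimates < 0.5 were set to 0.5.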
row,Variant,yeast fitness
1,A40C G48C U59C,≤ 0.5
2,A40G U64C,0.972
3,A40U C46G G68C,≤ 0.5
4,A40U A57U,0.837
5,G39C C66U,0.633
6,A40U U47A,0.856
7,G39C G51C,0.568
8,G39A G51A U53A G63C,≤ 0.5
9,G39A A42U,0.767
10,A40C C46U A65G G68C,0.59
11,G39U A43G,0.811
12,G39A A65U,0.791
13,G41A A65C,0.67
14,G39A A43C,0.796
15,G38C G56U,0.633
16,A40U G48A C60A U64C A69C,≤ 0.5
17,A40C U47A A69G,0.54
18,A40U A43G A57G,≤ 0.5
19,A40U,0.988
20,A40G,1.01
21,A40C,1
22,A40G G44A A70G,0.567
23,G39A C46A C60G C61U,0.512
24,G38C U54C,0.82

row,Variant,yeast fitness
1,A40C G48C A69C,0.57
2,G41A A42G A70U,≤ 0.5
3,G38C U64A G68A,≤ 0.5
4,G41A C55A,0.661
5,A40U U59C G68A,0.569
6,G41C C46U,1.03
7,G39A C66U,0.797
8,A40U A43C G67U,0.724
9,A40U G58U,0.768
10,A40U G58C,0.945
11,A40U A65G,1.01
12,G41C A42U U64C G68C,≤ 0.5
13,G39C C62U,0.776
14,G39C C46A C60G,≤ 0.5
15,G39A G48A A57U,≤ 0.5
16,A40C U64C,0.912
17,A40U U59A,0.678
18,G38C U64C,0.803
19,G39C G56C,0.553
20,A40U U54A C60G G67C,0.599
21,G39C C55A,0.643
22,G41A G52U U64A G68A,0.622
23,G39A A45C,1.03
24,G39C U47C A57C C61A U64C,≤ 0.5

row,Variant,yeast fitness
1,A40C G58A,0.962
2,G39C G48C G63C C66G,≤ 0.5
3,A40U C55U C61G,0.507
4,A40G G44C,0.676
5,A40C G51A C61U A69C,0.618
6,A40C U47C,0.904
7,G38C G50A G52A C55U,≤ 0.5
8,G39C G58A,0.876
9,A40C G50A,0.619
10,G41A C66U,0.685
11,G41A C66A,0.687
12,A40U A42G A57U,0.576
13,A40U A42C G44A G51A A65G,0.542
14,A40C C49U A69C,0.592
15,A40U G56C,0.651
16,G39C C49G G50C,≤ 0.5
17,G41A U53G U64A,≤ 0.5
18,G39A G67A,0.769
19,G39A G52A,0.759
20,A40U C61G G68C,0.571
21,A40U C61G G68C A70G,≤ 0.5
22,G39A U47A C49U U54A,≤ 0.5
23,G41C A43U G68U,≤ 0.5
24,G39A G50A C66U,≤ 0.5

row,Variant,yeast fitness
1,G41A G48C G67C,≤ 0.5
2,G41A A65G G67A,0.635
3,A40C G52C G67A,0.55
4,G39C A43G G44C A45U C49G G67C,0.558
5,A40U A45G,0.816
6,A40U A45U,0.941
7,G39C U59A C60G,0.541
8,A40C G68U,0.788
9,A40C G68C,0.641
10,G41A C60G,0.646
11,A40G A43G C55U,0.565
12,A40G G52C C66G,≤ 0.5
13,A40U U64C,1.08
14,G39C U53C,0.747
15,G39C A42G,0.653
16,G39C G48C A69C,0.57
17,A40U C60A,0.604
18,G41A A43C C49G A57G,≤ 0.5
19,A40G C49U,0.883
20,A40C G48C,0.684
21,A40U C49G G56C,≤ 0.5
22,G41A C49U G63A,0.678
23,G39C A42U C60G C62U G67C,≤ 0.5
24,A40G G51C A57U,≤ 0.5

row,Variant,yeast fitness
1,A40C U54A C62U,≤ 0.5
2,G41A C61U,0.786
3,G38U,1.01
4,A40G G56C,0.725
5,G39A C49U,0.842
6,A40C C55A C66A,0.578
7,G41A A43U G51C,≤ 0.5
8,G41A G58A,1
9,G41A C49A C62U G68C,≤ 0.5
10,G39C C46U,0.98
11,A40C G67A,0.846
12,G39A U54C,0.945
13,G41A C60A C61U A69U,≤ 0.5
14,G41C A65C,0.794
15,G38C U59C,0.711
16,A40G U54C G68C,≤ 0.5
17,A40U A45U G48A,0.998
18,A40U A42C C62U G68A,≤ 0.5
19,G41A C55U U59A A70U,≤ 0.5
20,A40U G44A,0.981
21,G39A G44A G50A G63C,≤ 0.5
22,G39A A45C A69C,0.804
23,A40U G67U,0.797
24,A40G G48C C61G A65U,≤ 0.5

row,Variant,yeast fitness
1,G38U A65G,0.802
2,A40G G44C U53C C55A A65U,≤ 0.5
3,G41C C46G U59C C60U,≤ 0.5
4,G38U G48A A70U,0.652
5,G39C C49A,0.664
6,A40G G63A G67A,≤ 0.5
7,A40G G68U,0.857
8,A40C A57G C61G,≤ 0.5
9,A40C A57G C61U,0.573
10,G41A G50C,0.676
11,G41A G48C,0.772
12,G39C G52A,0.76
13,A40C A42G U47C C55A,0.587
14,G38C G50C,0.562
15,A40G C61U A65U,≤ 0.5
16,G41C A42G A70G,0.593
17,G41C A42G G51A,0.538
18,A40C A70U,0.797
19,A40G C62U A65C C66A,≤ 0.5
20,A40G A45C C60A,≤ 0.5
21,G39C A43U A69U,0.736
22,G39C A57G,0.705
23,G39C A57U,0.682
24,A40U U54C C60A,≤ 0.5

row,Variant,yeast fitness
1,A40C C49G,0.804
2,G41A C49U G51C C61U,≤ 0.5
3,G41A G52C C61U C62U,≤ 0.5
4,G39A U53A C62G C66U,≤ 0.5
5,A40C C60A C66U,≤ 0.5
6,G41A G67U G68C,0.507
7,A40U C49A A57G C62U,≤ 0.5
8,G39A G63A,0.945
9,G39A G58C A69U,0.773
10,A40G A70C,0.946
11,A40U G44C U53G,≤ 0.5
12,A40U A45U C49U,0.63
13,A40C A42U A43C G48A,0.55
14,A40U G44A A65U,0.51
15,A40C G41C C49A G68C,≤ 0.5
16,G41C A43C,0.731
17,G41C A42G G51A A69C,≤ 0.5
18,G41A G52A A69C,0.53
19,G41C A65C A70U,0.641
20,A40U U53G,0.638
21,A40U U53A,0.774
22,G39U A45C,0.851
23,A40C C55A,0.556

# From the RNAGym collection of RNA variant scans (doi:10.1126/science.aae0568)
